Reference: ChEMBL document CHEMBL4118192, “BET bromodomain ligands: Probing the WPF shelf to improve BRD4 bromodomain affinity and metabolic stability” (Bioorg Med Chem, 2018)
pIC50, pKd: −log10 of the molar value.

Experiments:
[1] = biological target: T1, Bromodomain-containing protein 4 (Homo sapiens, UniProt O60885); assay: Inhibition of recombinant His6-tagged human BRD4 bromodomain 1 expressed in Escherichia coli BL21(DE3)-R3-pRARE2 cells preincubated for 30 mins followed by H4KAc4 peptide substrate addition measured after 30 mins by AlphaScreen assay; conditions: for pIC50: read-out: IC50; for IC50: read-out: pIC50 (converted)
[2] = Apparent half life in human liver microsomes at 3 uM; assay type: ADME, microsome; conditions: read-out: t1/2(app)
[3] = Intrinsic clearance in human liver microsomes at 3 uM; assay type: ADME, microsome; conditions: read-out: CLH
[4] = biological target: T1, Bromodomain-containing protein 4; assay: Inhibition of human partial length BRD4 bromodomain 1 (N44 to E168 residues) expressed in bacterial expression system assessed as residual activity at 1 uM by BROMOscan assay relative to control
Peregrin (Homo sapiens) = Peregrin (Homo sapiens) (UniProt P55201); assay: Inhibition of human partial length BRPF1 (E627 to G740 residues) expressed in bacterial expression system assessed as residual activity at 1 uM by BROMOscan assay relative to control
[5] = biological target: ATPase family AAA domain-containing protein 2B (Homo sapiens) (UniProt Q9ULI0); assay: Inhibition of human partial length ATAD2B (Q955 to R1082 residues) expressed in bacterial expression system assessed as residual activity at 1 uM by BROMOscan assay relative to control
MCF7 = assay: Growth inhibition of human MCF7 cells after 48 hrs by SRB assay; assay type: functional; conditions: MCF7, 48 h
Summary of the method: (§1)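 In-house assay. Cells were seeded into 96-well plates at a density for exponential growth and treated with a concentration range for 48 h. They were then fixed in 10% (w/v) TCA and stained with sulforhodamine B. The 50% growth-inhibitory concentration relative to control cells was calculated as the mean of three repeats ± standard deviation.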

[6] = biological target: Bromodomain testis-specific protein (Homo sapiens) (UniProt Q58F21); assay: Inhibition of human partial length BRDT bromodomain 1 (N21 to E137 residues) expressed in bacterial expression system assessed as residual activity at 1 uM by BROMOscan assay relative to control
[7] = biological target: Bromodomain-containing protein 2 (Homo sapiens) (UniProt P25440); assay: Inhibition of human partial length BRD2 bromodomain 1 (K71 to N194 residues) expressed in bacterial expression system assessed as residual activity at 1 uM by BROMOscan assay relative to control
[8] = biological target: Histone acetyltransferase KAT2B (Homo sapiens) (UniProt Q92831); assay: Inhibition of human partial length PCAF (G715 to D831 residues) expressed in bacterial expression system assessed as residual activity at 1 uM by BROMOscan assay relative to control
[9] = biological target: Bromodomain-containing protein 9 (Homo sapiens) (UniProt Q9H8M2); assay: Inhibition of human partial length BRD9 (R130 to V259 residues) expressed in bacterial expression system assessed as residual activity at 1 uM by BROMOscan assay relative to control
[10] = biological target: T1, Bromodomain-containing protein 4; assay: Inhibition of human partial length BRD4 bromodomain 2 (K333 to E460 residues) expressed in bacterial expression system assessed as residual activity at 1 uM by BROMOscan assay relative to control
[11] = biological target: Bromodomain and WD repeat-containing protein 1 (Homo sapiens) (UniProt Q9NSI6); assay: Inhibition of human partial length WDR9 bromodomain 2 (A1310 to E1430 residues) expressed in bacterial expression system assessed as residual activity at 1 uM by BROMOscan assay relative to control
HT-29 = assay: Growth inhibition of human HT-29 cells after 48 hrs by SRB assay; assay type: functional; conditions: HT-29, 48 h; summary of the method: as §1
[12] = biological target: CREB-binding protein (Homo sapiens) (UniProt Q92793); assay: Inhibition of human partial length CREBBP (R1081 to G1197 residues) expressed in bacterial expression system assessed as residual activity at 1 uM by BROMOscan assay relative to control
[13] = biological target: Bromodomain-containing protein 3 (Homo sapiens) (UniProt Q15059); assay: Inhibition of human partial length BRD3 bromodomain 1 (P24 to E144 residues) expressed in bacterial expression system assessed as residual activity at 1 uM by BROMOscan assay relative to control
A498 = assay: Growth inhibition of human A498 cells after 48 hrs by SRB assay; assay type: functional; conditions: A498, 48 h; summary of the method: as §1
[14] = biological target: T1, Bromodomain-containing protein 4; assay: Binding affinity to His6-tagged human BRD4 bromodomain 1 expressed in Escherichia coli BL21(DE3)-R3-pRARE2 cells by isothermal titration calorimetric method
[15] = biological target: SWI/SNF-related matrix-associated actin-dependent regulator of chromatin subfamily A member 4 (Homo sapiens) (UniProt P51532); assay: Inhibition of human partial length SMARCA4 (A1448 to S1575 residues) expressed in bacterial expression system assessed as residual activity at 1 uM by BROMOscan assay relative to control

Sequence of Bromodomain and WD repeat-containing protein 1 (Homo sapiens) (Q9NSI6 whole entry, the tested form may be a part): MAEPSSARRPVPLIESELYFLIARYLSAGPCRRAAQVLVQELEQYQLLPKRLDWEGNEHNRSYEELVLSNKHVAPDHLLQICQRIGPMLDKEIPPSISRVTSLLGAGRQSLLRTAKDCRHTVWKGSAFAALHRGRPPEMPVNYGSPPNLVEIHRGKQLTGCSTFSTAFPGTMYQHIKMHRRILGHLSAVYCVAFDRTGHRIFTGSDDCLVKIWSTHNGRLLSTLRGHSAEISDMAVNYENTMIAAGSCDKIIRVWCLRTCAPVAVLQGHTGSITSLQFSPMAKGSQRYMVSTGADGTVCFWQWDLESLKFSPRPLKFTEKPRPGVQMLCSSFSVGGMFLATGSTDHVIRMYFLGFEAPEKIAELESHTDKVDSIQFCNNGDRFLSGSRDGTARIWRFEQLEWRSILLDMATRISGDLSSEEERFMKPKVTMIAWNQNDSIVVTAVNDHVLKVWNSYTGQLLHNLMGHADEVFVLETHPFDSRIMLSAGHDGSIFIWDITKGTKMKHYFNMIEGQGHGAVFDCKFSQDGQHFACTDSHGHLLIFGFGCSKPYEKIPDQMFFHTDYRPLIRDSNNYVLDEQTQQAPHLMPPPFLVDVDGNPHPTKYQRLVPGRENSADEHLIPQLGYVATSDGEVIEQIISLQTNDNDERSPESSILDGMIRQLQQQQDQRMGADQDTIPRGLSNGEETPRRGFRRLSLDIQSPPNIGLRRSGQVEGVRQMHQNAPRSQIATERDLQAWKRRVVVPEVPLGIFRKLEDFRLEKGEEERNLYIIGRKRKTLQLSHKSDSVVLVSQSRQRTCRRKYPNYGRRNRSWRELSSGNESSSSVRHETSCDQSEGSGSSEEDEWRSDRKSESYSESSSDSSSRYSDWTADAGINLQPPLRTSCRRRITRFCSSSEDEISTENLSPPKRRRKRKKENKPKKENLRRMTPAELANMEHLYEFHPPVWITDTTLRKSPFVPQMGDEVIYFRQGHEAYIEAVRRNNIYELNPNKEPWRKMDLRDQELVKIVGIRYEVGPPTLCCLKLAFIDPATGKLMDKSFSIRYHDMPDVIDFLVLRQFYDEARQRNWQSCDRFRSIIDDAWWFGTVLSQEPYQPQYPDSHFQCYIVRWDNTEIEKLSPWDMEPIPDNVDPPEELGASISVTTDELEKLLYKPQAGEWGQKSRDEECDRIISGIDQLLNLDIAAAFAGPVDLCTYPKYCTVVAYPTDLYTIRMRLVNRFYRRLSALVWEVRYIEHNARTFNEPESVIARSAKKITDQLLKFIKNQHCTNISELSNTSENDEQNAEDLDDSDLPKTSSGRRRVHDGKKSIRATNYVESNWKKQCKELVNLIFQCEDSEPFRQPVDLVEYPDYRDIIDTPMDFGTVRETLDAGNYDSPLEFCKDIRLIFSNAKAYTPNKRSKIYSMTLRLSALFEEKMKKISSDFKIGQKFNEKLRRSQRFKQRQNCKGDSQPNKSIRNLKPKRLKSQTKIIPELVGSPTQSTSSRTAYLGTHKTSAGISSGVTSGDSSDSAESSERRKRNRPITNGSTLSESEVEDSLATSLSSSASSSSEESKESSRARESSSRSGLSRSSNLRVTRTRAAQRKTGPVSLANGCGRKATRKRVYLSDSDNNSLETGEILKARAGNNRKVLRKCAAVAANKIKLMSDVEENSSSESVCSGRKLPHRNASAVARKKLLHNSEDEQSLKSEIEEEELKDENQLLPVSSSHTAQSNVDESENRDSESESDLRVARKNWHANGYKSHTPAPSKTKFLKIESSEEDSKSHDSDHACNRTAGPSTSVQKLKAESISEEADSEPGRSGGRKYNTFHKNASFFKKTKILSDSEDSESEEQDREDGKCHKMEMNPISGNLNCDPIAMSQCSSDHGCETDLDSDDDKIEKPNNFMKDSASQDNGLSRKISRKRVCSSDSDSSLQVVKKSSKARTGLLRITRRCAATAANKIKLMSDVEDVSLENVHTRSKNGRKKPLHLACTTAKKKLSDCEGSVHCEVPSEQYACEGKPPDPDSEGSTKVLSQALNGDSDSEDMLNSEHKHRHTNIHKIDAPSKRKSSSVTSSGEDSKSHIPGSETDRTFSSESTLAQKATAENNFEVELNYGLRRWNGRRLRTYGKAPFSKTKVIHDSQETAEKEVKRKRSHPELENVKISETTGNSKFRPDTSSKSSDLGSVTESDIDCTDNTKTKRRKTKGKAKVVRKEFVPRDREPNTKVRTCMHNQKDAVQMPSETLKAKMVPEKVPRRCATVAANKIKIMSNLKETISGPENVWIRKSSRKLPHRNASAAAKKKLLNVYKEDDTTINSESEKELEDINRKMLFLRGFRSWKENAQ
Sequence of Bromodomain-containing protein 3 (Homo sapiens) (Q15059 2-726 limits assumed): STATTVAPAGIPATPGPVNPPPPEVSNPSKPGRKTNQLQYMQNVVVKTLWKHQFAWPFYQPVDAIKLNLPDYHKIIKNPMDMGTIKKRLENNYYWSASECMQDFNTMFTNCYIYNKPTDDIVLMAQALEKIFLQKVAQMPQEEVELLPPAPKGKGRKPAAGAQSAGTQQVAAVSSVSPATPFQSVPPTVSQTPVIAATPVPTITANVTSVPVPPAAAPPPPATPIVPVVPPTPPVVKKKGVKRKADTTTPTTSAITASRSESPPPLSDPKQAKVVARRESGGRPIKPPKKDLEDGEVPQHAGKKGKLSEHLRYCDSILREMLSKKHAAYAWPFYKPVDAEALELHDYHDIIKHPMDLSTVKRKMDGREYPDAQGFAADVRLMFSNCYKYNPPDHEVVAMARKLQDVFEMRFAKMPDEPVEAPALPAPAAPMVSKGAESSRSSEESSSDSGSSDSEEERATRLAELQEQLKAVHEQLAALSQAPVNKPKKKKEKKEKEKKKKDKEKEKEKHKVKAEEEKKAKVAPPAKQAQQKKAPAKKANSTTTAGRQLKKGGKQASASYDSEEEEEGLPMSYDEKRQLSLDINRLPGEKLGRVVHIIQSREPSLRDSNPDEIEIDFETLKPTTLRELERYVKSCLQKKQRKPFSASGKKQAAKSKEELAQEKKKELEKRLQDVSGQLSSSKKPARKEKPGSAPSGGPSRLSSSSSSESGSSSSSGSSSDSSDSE
Sequence of Peregrin (Homo sapiens) (P55201 whole entry, the tested form may be a part): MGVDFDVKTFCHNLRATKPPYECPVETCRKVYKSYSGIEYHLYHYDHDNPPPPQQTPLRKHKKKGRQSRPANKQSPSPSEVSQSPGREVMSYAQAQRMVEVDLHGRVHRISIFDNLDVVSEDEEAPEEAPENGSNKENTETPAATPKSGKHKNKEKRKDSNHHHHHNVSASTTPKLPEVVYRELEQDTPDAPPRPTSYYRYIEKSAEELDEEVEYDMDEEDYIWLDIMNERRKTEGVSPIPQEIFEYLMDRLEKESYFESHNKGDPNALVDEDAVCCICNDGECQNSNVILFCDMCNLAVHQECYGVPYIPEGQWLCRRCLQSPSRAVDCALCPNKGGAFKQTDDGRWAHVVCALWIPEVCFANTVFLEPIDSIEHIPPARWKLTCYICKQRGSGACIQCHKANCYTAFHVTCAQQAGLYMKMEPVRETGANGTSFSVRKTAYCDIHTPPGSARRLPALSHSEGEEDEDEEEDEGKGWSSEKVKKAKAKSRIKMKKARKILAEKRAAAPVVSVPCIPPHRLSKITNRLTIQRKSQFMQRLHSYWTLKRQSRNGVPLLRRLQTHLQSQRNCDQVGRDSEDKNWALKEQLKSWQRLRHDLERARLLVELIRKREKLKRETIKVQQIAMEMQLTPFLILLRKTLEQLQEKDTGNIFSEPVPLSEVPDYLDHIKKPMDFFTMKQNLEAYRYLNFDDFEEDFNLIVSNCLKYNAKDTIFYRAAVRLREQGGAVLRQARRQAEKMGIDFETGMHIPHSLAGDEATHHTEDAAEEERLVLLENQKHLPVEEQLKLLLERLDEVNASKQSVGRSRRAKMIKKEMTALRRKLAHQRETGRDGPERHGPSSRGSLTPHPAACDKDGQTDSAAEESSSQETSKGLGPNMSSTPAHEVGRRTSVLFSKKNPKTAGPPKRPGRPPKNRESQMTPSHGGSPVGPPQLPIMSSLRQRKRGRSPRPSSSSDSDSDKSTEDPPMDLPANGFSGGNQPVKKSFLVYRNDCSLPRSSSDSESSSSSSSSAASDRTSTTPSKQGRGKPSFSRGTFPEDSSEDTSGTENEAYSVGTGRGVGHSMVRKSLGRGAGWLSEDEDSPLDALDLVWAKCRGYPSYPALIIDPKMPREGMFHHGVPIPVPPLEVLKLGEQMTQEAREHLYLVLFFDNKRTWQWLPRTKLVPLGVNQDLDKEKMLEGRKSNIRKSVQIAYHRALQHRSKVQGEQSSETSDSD
Sequence of Bromodomain-containing protein 2 (Homo sapiens) (P25440 whole entry, looked up, the tested form may be a part): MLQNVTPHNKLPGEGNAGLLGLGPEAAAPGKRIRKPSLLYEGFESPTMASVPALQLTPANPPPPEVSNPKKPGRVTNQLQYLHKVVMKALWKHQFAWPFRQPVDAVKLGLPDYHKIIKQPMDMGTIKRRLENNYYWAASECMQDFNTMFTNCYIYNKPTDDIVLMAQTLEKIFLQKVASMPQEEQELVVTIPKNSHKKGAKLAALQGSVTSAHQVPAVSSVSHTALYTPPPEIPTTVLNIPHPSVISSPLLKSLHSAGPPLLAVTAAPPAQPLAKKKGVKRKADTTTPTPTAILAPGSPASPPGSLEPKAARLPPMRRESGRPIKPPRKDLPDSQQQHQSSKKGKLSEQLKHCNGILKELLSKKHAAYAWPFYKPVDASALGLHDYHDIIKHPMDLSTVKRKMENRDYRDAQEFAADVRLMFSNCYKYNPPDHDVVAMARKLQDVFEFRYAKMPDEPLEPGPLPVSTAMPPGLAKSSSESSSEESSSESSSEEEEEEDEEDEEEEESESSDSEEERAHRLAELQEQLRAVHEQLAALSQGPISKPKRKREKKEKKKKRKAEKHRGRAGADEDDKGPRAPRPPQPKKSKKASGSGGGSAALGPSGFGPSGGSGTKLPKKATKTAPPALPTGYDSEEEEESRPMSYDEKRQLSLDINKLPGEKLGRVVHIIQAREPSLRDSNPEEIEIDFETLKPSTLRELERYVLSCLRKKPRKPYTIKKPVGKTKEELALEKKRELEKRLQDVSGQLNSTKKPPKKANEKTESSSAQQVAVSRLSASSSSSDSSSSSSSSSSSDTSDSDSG

Row | SMILES | pIC50 [1] | IC50 [1] | further results
1 | Cc1noc(C)c1-c1cc(O)cc(C(=O)N2CCOCC2)c1 | 5.42 | 3800 nM | 
2 | Cc1noc(C)c1-c1cc(O)cc(CN2CCCCC2)c1 | 5.37 | 4270 nM | 
3 | Cc1noc(C)c1-c1cc(O)cc(C(O)c2ccc(F)cc2)c1 (stereo not given) | 6.07 | 851 nM | 
4 | COc1cccc(C(O)c2cc(O)cc(-c3c(C)noc3C)c2)c1 (stereo not given) | 6.32 | 479 nM | 
5 | Cc1ccc(C(O)c2cc(O)cc(-c3c(C)noc3C)c2)cc1 (stereo not given) | 6.53 | 295 nM | 
6 | Cc1noc(C)c1-c1cc(O)cc(CNCc2ccccc2)c1 | 5.65 | 2240 nM | 
7 | COc1ccc(C(O)c2cc(O)cc(-c3c(C)noc3C)c2)cc1 (stereo not given) | 6.23 | 589 nM | 
8 | Cc1noc(C)c1-c1cc(O)cc(C(O)c2ccccn2)c1 (stereo not given) | 5.33 | 4680 nM | 
9 | Cc1noc(C)c1-c1cc(O)cc(CN2CCC(F)(F)CC2)c1 | 6.63 | 234 nM | half-life at 3 µM [2]: 27 min; microsomal CLint at 3 µM [3]: 51.4 µL/min/mg
10 | Cc1noc(C)c1-c1cc(O)cc(C(O)c2ccc(Cl)cc2)c1 (stereo not given) | 6.20 | 631 nM | 
11 | Cc1noc(C)c1-c1cc(O)cc(C(=O)N2CCNCC2)c1 | 6.14 | 724 nM | 
12 | Cc1noc(C)c1-c1cc(O)cc(CN2CCCC2)c1 | 5.49 | 3240 nM | 
13 | Cc1noc(C)c1-c1cc(O)cc(CN2CCOCC2)c1 | 6.02 | 955 nM | 
14 | Cc1noc(C)c1-c1cc(O)cc(C(O)c2ccc(Cl)c(Cl)c2)c1 (stereo not given) | 6.02 | 955 nM | 
15 | Cc1noc(C)c1-c1cc(O)cc(C(O)C2CCCCC2)c1 (stereo not given) | 6.78 | 166 nM | 
16 | Cc1noc(C)c1-c1cc(O)cc(C(O)c2cccc(F)c2)c1 (stereo not given) | 6.10 | 794 nM | 
17 | Cc1noc(C)c1-c1cc(O)cc(C(O)c2cccnc2)c1 (stereo not given) | 6.78 | 166 nM | Activity [4]: 4.6%; Activity (Peregrin (Homo sapiens)): 100%; Activity [5]: 98%; GI50 (MCF7): 1400 nM; Activity [6]: 11%; Activity [7]: 1.8%; half-life at 3 µM [2]: 388 min; Activity [8]: 100%; Activity [9]: 100%; Activity [10]: 1.1%; Activity [11]: 100%; GI50 (HT-29): 4400 nM; microsomal CLint at 3 µM [3]: 3.57 µL/min/mg; Activity [12]: 29%; Activity [13]: 1.5%; GI50 (A498): 4880 nM; pKd [14]: 6.61; Activity [15]: 100%
18 | Cc1noc(C)c1-c1cc(O)cc(C(O)c2ccccc2F)c1 (stereo not given) | 5.85 | 1410 nM | 
19 | COc1ccccc1C(O)c1cc(O)cc(-c2c(C)noc2C)c1 (stereo not given) | 6.57 | 269 nM | 
20 | COc1ccc2c(c1)[C@]13CCCC[C@@H]1[C@H](C2)N(C)CC3 [DEXTROMETHORPHAN] |  |  | half-life at 3 µM [2]: 54.5 min; microsomal CLint at 3 µM [3]: 25.4 µL/min/mg
21 | Cc1noc(C)c1-c1cc(O)cc(C(O)C2CC2)c1 (stereo not given) | 6.42 | 380 nM | 
22 | Cc1noc(C)c1-c1cc(O)cc(CN2CCN(C)CC2)c1 | 5.91 | 1230 nM | 
23 | Cc1noc(C)c1-c1cc(O)cc(C(O)c2ccncc2)c1 (stereo not given) | 6.52 | 302 nM | 
24 | Cc1noc(C)c1-c1cc(O)cc(C(O)c2ccc(Cl)cn2)c1 (stereo not given) | 6.31 | 490 nM | 
25 | Cc1noc(C)c1-c1cc(O)cc(Cc2ccccc2)c1 | 5.96 | 1100 nM | 
